ChEMBL document CHEMBL2417429, “Direct and nitroxyl (HNO)-mediated reactions of acyloxy nitroso compounds with the thiol-containing proteins glyceraldehyde 3-phosphate dehydrogenase and alkyl hydroperoxide reductase subunit C” (J Med Chem, 2013)
Counter-ions that a name gives are not always drawn. Activity calls are given as the source filed them. No cut-off for these calls is given here.

What was measured:
[1] = Binding affinity to alkyl hydroperoxide reductase subunit C C165S mutant (unknown origin) assessed as presence of S-nitrosated D41 to G51 peptide by LC-MS analysis
Summary of the method: (§1)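 AhpC C165S pre-reduced with DTT 30 min, desalted on spin column, concentration by A280 (ε 23400 M−1 cm−1). Protein (50 μM) treated with HNO donor (1, 5, 10, 50 equiv) in 0.1 M Tris pH 7.6, room temperature, 60 min; desalted into 25 mM ammonium bicarbonate pH 7.75. Asp-N digest (20:1 w/w, 37 °C, 12−16 h). LC-MS of D41−G51 peptide on high-resolution Orbitrap, positive ion mode.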

[2] = molecular target: Glyceraldehyde-3-phosphate dehydrogenase (Oryctolagus cuniculus) (UniProt P46406); assay: Binding affinity to rabbit muscle GAPDH peptide V232 to R245 assessed as formation of S-nitrosated peptide by LC-MS analysis
Chain of Glyceraldehyde-3-phosphate dehydrogenase (Oryctolagus cuniculus) (P46406 whole entry, looked up): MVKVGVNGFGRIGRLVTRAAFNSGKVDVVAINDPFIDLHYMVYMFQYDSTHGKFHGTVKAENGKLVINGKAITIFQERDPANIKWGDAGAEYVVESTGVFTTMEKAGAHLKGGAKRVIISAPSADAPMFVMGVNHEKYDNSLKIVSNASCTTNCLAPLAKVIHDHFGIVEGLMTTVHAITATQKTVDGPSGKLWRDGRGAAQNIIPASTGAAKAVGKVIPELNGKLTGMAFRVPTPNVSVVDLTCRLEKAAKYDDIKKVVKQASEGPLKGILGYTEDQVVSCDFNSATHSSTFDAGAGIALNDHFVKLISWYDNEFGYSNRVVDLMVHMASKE

[3] = Binding affinity to alkyl hydroperoxide reductase subunit C C165S mutant (unknown origin) assessed as formation of sulfinamide and sulfinic acid by LC-MS analysis; summary of the method: as §1
[4] = Binding affinity to alkyl hydroperoxide reductase subunit C C165S mutant (unknown origin) assessed as unreacted thiol in peptide D41 to G51 by LC-MS analysis; summary of the method: as §1
[5] = Binding affinity to alkyl hydroperoxide reductase subunit C C165S mutant peptide D41 to G51 (unknown origin) assessed as sulfinic acid or sulfinamide modification by MALDI-TOF MS
Summary of the method: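 Pre-reduced, desalted AhpC C165S (50 μM) incubated with HNO donor (1, 5, 10, 50 equiv) in 0.1 M Tris pH 7.6, 60 min at room temperature. Buffer exchanged into ammonium bicarbonate, then Asp-N digest (20:1 w/w, 37 °C, 12−16 h). Digest mixed 1:1 with dihydroxybenzoic acid matrix; D41−G51 peptide mass read by MALDI-TOF.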

[6] = molecular target: Glyceraldehyde-3-phosphate dehydrogenase (Oryctolagus cuniculus) (UniProt P46406); assay: Binding affinity to rabbit muscle GAPDH tryptic peptide I143 to K159 assessed as formation of disulfide bond by LC-MS analysis
Summary of the method: (§2)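 GAPDH from rabbit muscle, untreated or donor-treated, digested with trypsin (monomer:trypsin 20:1 w/w) in 50 mM Tris-HCl, 37 °C, 12−16 h; quenched by freezing. 10 μM digest in 1:1 2% formic acid/methanol run by LC-MS on a high-resolution Orbitrap in positive ion mode; tryptic peptides identified by m/z.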

[7] = molecular target: Glyceraldehyde-3-phosphate dehydrogenase (Oryctolagus cuniculus) (UniProt P46406); assay: Binding affinity to rabbit muscle GAPDH peptide V232 to R245 assessed as formation of mixture of sulfinamide and sulfinic acid by LC-MS analysis; summary of the method: as §2
[8] = molecular target: Glyceraldehyde-3-phosphate dehydrogenase (Oryctolagus cuniculus) (UniProt P46406); assay: Binding affinity to rabbit muscle GAPDH assessed as structural modifications at 5 mM after 60 mins by SDS-PAGE
[9] = molecular target: Glyceraldehyde-3-phosphate dehydrogenase (Oryctolagus cuniculus) (UniProt P46406); assay: (§3) Inhibition of rabbit muscle GAPDH assessed as residual enzyme activity after 60 mins by spectrophotometry
Summary of the method: (§4)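 Rabbit muscle GAPDH incubated with donor (0.1, 0.5, 1, 5, 10, 100 μM) in 0.1 M sodium phosphate pH 7.4, 25 °C, 60 min. NAD+ and glyceraldehyde-3-phosphate then added in a sealed cuvette; NADH formation followed at 340 nm every minute for 30 min. Runs typically in triplicate, mean ± SE; IC50 from sigmoidal fit of percent-of-control activity.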

[10] = molecular target: Glyceraldehyde-3-phosphate dehydrogenase (Oryctolagus cuniculus, UniProt P46406); assay: as §3; summary of the method: as §4
Chain of Glyceraldehyde-3-phosphate dehydrogenase (P46406 whole entry): as the sequence (P46406 whole entry, looked up) above

[11] = molecular target: Glyceraldehyde-3-phosphate dehydrogenase (Oryctolagus cuniculus) (UniProt P46406); assay: Binding affinity to rabbit muscle GAPDH assessed as structural modifications of Cys149, Cys153 and Cys244 at 5 mM after 60 mins by MALDI-TOF MS
[12] = Binding affinity to alkyl hydroperoxide reductase subunit C C165S mutant (unknown origin) assessed as formation of sulfinic acid of Cys46 of peptide D41 to G51 by LC-MS analysis; summary of the method: as §1
[13] = molecular target: Glyceraldehyde-3-phosphate dehydrogenase (Oryctolagus cuniculus) (UniProt P46406); assay: Binding affinity to rabbit muscle GAPDH peptide V232 to R245 assessed as formation of sulfinic acid of Cys244 by LC-MS analysis; summary of the method: as §2
[14] = molecular target: Glyceraldehyde-3-phosphate dehydrogenase (Oryctolagus cuniculus) (UniProt P46406); assay: Reversible inhibition of rabbit muscle GAPDH assessed as residual enzyme activity at 1 uM after 60 mins followed by incubation with DTT by spectrophotometry relative to control
Summary of the method: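 GAPDH (rabbit muscle) exposed to inhibitor for 60 min in 0.1 M phosphate pH 7.4 at 25 °C, then incubated with DTT (100 mM) for 60 min. Residual activity measured by NADH build-up at 340 nm after adding NAD+ and glyceraldehyde-3-phosphate, read each minute over 30 min; expressed as percent of control.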

[15] = molecular target: Glyceraldehyde-3-phosphate dehydrogenase (Oryctolagus cuniculus) (UniProt P46406); assay: Residual activity of rabbit muscle GAPDH at 1 uM after 60 mins by spectrophotometry
[16] = Half life of the compound in neutral buffer at 1 mM by stopped-flow UV-Vis spectrophotometry; assay type: physicochemical; settings: 1000 µM
[17] = Chemical stability of the compound in neutral buffer assessed as rate constant at 1 mM by stopped-flow UV-Vis spectrophotometry; assay type: physicochemical; settings: 1000 µM
[18] = Binding affinity to alkyl hydroperoxide reductase subunit C C165S mutant (unknown origin) assessed as formation of mixture of sulfinamide and sulfinic acid at Cys46 by LC-MS analysis; summary of the method: as §1
[19] = Binding affinity to alkyl hydroperoxide reductase subunit C C165S mutant (unknown origin) assessed as structural modifications by SDS-PAGE
[20] = Binding affinity to alkyl hydroperoxide reductase subunit C C165S mutant (unknown origin) assessed as formation of sulfinic acid by LC-MS analysis
Summary of the method: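 AhpC C165S reduced with DTT, desalted by spin column, quantified at 280 nm; 50 μM protein incubated with compound (1, 5, 10, 50 equiv) in 0.1 M Tris pH 7.6, room temperature, 60 min; desalted into 25 mM ammonium bicarbonate, Asp-N digest (20:1 w/w, 37 °C, 12–16 h); Orbitrap LC-MS, 55 min gradient, positive ion.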

[21] = molecular target: Glyceraldehyde-3-phosphate dehydrogenase (Oryctolagus cuniculus) (UniProt P46406); assay: Binding affinity to rabbit muscle GAPDH peptide V232 to R245 assessed as formation of sulfinic acid and N-phenylsulfinamide by LC-MS analysis

SMILES	Activity [4]	Activity [5]	Activity [6]	Activity [8]	inhibition [9]	IC50 [10] [nM]	Activity [11]	residual activity [15] [%]	other results
CCN(CC)N(O)N=O									Activity [1]: Active; Activity [2]: Active
N[C@@H](CCC(=O)N[C@@H](CSN=O)C(=O)NCC(=O)O)C(=O)O									Activity [1]: Active
[O-][N+]([O-])=NO [ANGELI'S SALT]	inactive	Active	Active	inactive	Dose-dependent effect	400	Active		Activity [3]: Active; Activity [7]: Active
CC(C)(C)C(=O)OC1(N=O)CCCCC1	inactive	Active	Active	inactive	Dose-dependent effect	150	Active	76	Activity [12]: Active; Activity [13]: Active; Activity [14]: 88%
O=NC1(OC(=O)C(F)(F)F)CCCCC1 [1-NITROSOCYCLOHEXYL TRIFLUOROACETATE]	inactive	Active				670		42	t1/2 [16]: 121 ms; K [17]: 5.74 s⁻¹; Activity [18]: Active
O=S(=O)(NO)c1ccccc1Br			Active						Activity [18]: Active; Activity [7]: Active
CC(=O)OC1(N=O)CCCCC1 [1-NITROSOCYCLOHEXYL ACETATE]	inactive	Active	Active	inactive	Dose-dependent effect	200	Active	5	Activity [12]: Active; Activity [13]: Active; Activity [19]: Active; Activity [14]: 12%
O=Nc1ccccc1			Active						Activity [20]: Active; Activity [21]: Active
